Source: ChEMBL document CHEMBL4024800, “α-Amino-β-carboxymuconate-ε-semialdehyde Decarboxylase (ACMSD) Inhibitors as Novel Modulators of De Novo Nicotinamide Adenine Dinucleotide (NAD+) Biosynthesis” (J Med Chem, 2018)
Calls of active or inactive are those of the source. The rule behind the calls is not given here.

What was measured:
[1] = target: Cytochrome P450 3A4 (Homo sapiens, UniProt P08684); assay: Inhibition of recombinant human CYP3A4 expressed in baculosomes expression system using fluorogenic-BOMCC as substrate by fluorescent homogeneous assay; format: ADME
Summary of the method: (§1)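 Recombinant CYP baculosomes with fluorogenic substrates, at concentrations below their Km; homogeneous fluorescence read-out, run in triplicate. IC50 classes: <1 μM potent, 1–10 μM moderate, >10 μM weak or none.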

[2] = species: Homo sapiens; assay: Activity at LXR (unknown origin)
Summary of the method: (§2)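 Eight-point serial dilutions tested in an in-house AlphaScreen-based nuclear receptor panel; activity derived from nonlinear regression curves.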

[3] = AUClast in CD1 mouse at 0.5 mg/kg, iv measured up to 24 hrs post dose; format: ADME, organism-based; parameters: dose 0.5 mg/kg, time < 24 hr, route intravenous; conditions: in vivo
Summary of the method: (§3)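 Mice given 0.5 mg/kg IV in saline containing 5% (v/v) DMSO and 20% (v/v) PEG400; blood pharmacokinetic parameters reported as means.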

[4] = target: 2-amino-3-carboxymuconate-6-semialdehyde decarboxylase (Homo sapiens, UniProt Q8TDX5); assay: Inhibition of human ACMSD expressed in Pichia pastoris using ACMS as substrate by coupled spectrophotometric assay
Summary of the method: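 Recombinant enzyme purified from Pichia pastoris; ACMS substrate generated in a pre-assay mix from 10 μM 3-hydroxyanthranilic acid by Ralstonia metallidurans 3-hydroxyanthranilate 3,4-dioxygenase, formation monitored at 360 nm. Enzyme and compound then added together; activity from initial rate of absorbance decrease minus a no-enzyme control. Serial dilutions, 1.0% DMSO throughout. IC50 from concentration–response curves, mean ± SD of three independent experiments.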

[5] = Apparent passive permeability from apical to basolateral side in MDCK2-MDR1 cells at 3 uM after 90 mins by LC-MS/MS analysis; format: ADME, cell-based, Canis lupus familiaris; conditions: dog, MDCK-MDR1
Summary of the method: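 MDCKII-MDR1 monolayers, HBSS transport medium pH 7.4; compound 3 μM for 90 min, run with and without a P-gp inhibitor, n = 3. Quantified by LC-MS/MS as analyte/internal-standard peak-area ratio; monolayer integrity checked with Lucifer yellow. Papp given in nm/sec, A>B.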

[6] = Volume of distribution at steady state in CD1 mouse at 0.5 mg/kg, iv measured up to 24 hrs post dose; format: ADME, organism-based; conditions: in vivo, read-out: Vdss; summary of the method: as §3
[7] = Clearance in CD1 mouse at 0.5 mg/kg, iv measured up to 24 hrs post dose; format: ADME, organism-based; conditions: in vivo; summary of the method: as §3
[8] = target: T1, Cytochrome P450 3A1 (Rattus norvegicus, UniProt P04800); assay: Inhibition of recombinant rat CYP3A1 expressed in baculosomes expression system using fluorogenic-BOMCC as substrate by fluorescent homogeneous assay; format: ADME; summary of the method: as §1
T1 sequence (P04800 whole entry): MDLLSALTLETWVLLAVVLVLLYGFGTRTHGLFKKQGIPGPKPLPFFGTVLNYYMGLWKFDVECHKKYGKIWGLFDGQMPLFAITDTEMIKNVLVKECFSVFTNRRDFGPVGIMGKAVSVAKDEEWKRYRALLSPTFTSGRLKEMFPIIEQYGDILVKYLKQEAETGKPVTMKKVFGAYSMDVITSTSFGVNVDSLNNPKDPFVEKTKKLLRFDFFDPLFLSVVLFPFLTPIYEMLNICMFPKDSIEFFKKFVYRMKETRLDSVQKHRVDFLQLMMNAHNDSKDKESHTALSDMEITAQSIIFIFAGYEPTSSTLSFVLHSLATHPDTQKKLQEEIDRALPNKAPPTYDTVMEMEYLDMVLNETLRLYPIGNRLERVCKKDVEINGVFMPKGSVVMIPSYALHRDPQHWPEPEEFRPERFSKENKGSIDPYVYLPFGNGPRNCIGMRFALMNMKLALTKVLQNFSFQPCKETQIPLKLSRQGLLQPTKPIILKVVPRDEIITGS

[9] = system: Mus musculus; assay: In vivo inhibition of ACMSD in C57BL/6 mouse assessed as increase in NAD+ levels in liver at 15 and 30 mg/kg/day for 10 days dosed as diet supplement by ion-pair C18- HPLC chromatography; format: functional, organism-based
Summary of the method: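 Male mice given the compound in the diet for 10 days; vehicle 5% DMSO, 20% PEG. After a 3 h fast, livers snap-frozen and ground; NAD+ extracted by sonication in HClO4, quantified by ion-pair C18 HPLC and normalised to BCA protein. One-way ANOVA with Dunnett's test.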

[10] = AUClast in mouse kidney at 5 mg/kg, po measured up to 8 hrs post dose; format: ADME, organism-based; parameters: time < 8 hr, dose 5 mg/kg, route oral
Summary of the method: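 Mice dosed orally at 5 mg/kg in 0.5% (w/v) HPMC in water with 5% (v/v) DMSO; blood, liver and kidney concentrations followed to 8 h. AUC0–8h given in h·ng/mL; parameters reported as means.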

[11] = system: Mus musculus; assay: In vivo inhibition of ACMSD in CD1 mouse kidney at 5 mg/kg, po after 0.5 to 2 hrs; format: functional, organism-based
Summary of the method: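 CD1 mice dosed orally at 5 mg/kg in 0.5% (w/v) HPMC in water with 5% (v/v) DMSO; kidneys collected at various times, snap-frozen and ground. Tissue powder homogenised in 50 mM Tris pH 7.5, 0.15 M NaCl with protease inhibitors, spun 38 000g 20 min at 4 °C. Supernatant assayed spectrophotometrically with 30 μM 3-hydroxyanthranilic acid; activity normalised to BCA protein. One-way ANOVA with Dunnett's test.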

[12] = target: T2, Vitamin D3 receptor (Homo sapiens) (UniProt P11473); assay: Activity at VDR (unknown origin); summary of the method: as §2
T2 sequence (whole entry): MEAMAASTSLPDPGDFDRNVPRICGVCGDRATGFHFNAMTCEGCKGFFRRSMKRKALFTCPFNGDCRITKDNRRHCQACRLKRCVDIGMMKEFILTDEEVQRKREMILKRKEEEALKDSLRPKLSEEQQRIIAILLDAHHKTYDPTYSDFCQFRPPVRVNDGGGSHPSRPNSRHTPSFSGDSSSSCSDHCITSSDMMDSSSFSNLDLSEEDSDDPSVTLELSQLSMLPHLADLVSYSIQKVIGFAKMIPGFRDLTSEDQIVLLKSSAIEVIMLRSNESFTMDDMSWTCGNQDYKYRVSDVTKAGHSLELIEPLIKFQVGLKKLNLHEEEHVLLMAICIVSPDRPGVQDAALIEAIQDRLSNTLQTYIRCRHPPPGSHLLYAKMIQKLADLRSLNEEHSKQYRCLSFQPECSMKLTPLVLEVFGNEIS

[13] = target: Voltage-gated inwardly rectifying potassium channel KCNH2 (Homo sapiens, UniProt Q12809); assay: Displacement of red fluorescent channel ligand tracer from human ERG expressed in CHO cell membranes
Summary of the method: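 Fluorescence polarisation kit: membranes from CHO cells stably expressing hERG, with a red fluorescent high-affinity tracer; competitors detected by tracer displacement, seen as lowered polarisation. Final DMSO 1%; E-4031 reference.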

[14] = species: Homo sapiens; assay: Activity at RXR (unknown origin); summary of the method: as §2

Cytochrome P450 3A4, sequence (P08684 whole entry): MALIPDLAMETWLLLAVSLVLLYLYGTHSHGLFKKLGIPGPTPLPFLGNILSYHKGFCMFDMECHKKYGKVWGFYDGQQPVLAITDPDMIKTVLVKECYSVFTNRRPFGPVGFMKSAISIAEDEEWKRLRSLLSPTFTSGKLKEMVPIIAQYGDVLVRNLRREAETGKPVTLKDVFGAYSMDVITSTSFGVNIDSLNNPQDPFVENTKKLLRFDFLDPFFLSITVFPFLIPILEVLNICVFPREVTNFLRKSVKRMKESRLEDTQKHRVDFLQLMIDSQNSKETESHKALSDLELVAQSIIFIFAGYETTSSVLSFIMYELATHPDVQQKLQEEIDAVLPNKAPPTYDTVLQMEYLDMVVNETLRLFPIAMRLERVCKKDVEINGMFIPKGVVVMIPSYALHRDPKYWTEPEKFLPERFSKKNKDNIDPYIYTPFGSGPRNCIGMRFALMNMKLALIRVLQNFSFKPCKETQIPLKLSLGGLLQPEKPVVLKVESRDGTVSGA
Voltage-gated inwardly rectifying potassium channel KCNH2, sequence (Q12809 whole entry): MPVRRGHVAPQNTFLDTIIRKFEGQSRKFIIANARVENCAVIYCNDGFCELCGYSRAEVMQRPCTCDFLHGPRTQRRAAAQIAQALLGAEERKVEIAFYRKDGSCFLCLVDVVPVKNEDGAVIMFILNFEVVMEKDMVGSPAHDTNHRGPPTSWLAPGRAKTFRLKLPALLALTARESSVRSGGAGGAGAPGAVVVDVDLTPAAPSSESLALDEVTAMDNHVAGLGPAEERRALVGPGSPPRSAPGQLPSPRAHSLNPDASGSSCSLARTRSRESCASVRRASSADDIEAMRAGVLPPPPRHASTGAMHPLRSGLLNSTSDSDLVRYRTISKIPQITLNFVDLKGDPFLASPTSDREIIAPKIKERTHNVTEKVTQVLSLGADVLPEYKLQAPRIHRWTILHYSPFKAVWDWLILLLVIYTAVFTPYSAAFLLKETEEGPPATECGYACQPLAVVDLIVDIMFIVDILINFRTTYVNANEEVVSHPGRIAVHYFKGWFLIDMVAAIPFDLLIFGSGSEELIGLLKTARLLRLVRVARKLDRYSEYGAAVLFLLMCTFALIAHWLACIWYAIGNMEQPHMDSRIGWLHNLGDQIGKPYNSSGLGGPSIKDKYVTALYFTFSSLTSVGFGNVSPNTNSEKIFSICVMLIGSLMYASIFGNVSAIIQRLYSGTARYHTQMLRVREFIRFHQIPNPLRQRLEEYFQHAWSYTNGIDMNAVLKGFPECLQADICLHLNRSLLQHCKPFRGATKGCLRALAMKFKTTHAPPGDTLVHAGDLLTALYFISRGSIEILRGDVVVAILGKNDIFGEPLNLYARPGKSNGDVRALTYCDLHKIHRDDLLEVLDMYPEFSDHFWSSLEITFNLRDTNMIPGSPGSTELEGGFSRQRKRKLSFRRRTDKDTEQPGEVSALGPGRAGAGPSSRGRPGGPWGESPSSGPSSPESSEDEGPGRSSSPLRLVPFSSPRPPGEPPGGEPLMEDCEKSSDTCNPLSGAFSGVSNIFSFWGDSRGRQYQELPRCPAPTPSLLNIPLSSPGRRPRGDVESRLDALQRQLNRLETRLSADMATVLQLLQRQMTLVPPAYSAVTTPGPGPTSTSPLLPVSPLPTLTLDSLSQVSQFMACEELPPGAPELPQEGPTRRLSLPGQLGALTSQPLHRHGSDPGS
2-amino-3-carboxymuconate-6-semialdehyde decarboxylase, sequence (Q8TDX5 whole entry): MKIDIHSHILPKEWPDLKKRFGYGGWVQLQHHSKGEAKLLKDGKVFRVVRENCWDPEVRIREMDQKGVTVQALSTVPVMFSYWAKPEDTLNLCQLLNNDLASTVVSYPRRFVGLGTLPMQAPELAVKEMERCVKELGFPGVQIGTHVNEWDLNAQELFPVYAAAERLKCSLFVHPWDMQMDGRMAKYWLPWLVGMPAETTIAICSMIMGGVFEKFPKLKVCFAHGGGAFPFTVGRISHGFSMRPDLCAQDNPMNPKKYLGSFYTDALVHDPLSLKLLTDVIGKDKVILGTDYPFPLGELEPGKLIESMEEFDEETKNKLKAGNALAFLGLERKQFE

IC50 [1]: > 10 µM | Activity [2]: inactive | AUC(0-t) at 24 h [3]: 10700 ng·h/mL | IC50 [4]: 0.013 µM | Papp A→B at 1.5 h, 3 µM [5]: 0.456 ×10⁻⁶ cm/s | Vd [6]: 0.273 L/kg | clearance [7]: 0.78 mL/min/kg | IC50 [8]: > 10 µM | AUC(0-t) at 8 h [10]: 36600 ng·h/mL | Activity [12]: inactive | Activity [14]: inactive
SMILES: N#Cc1c(-c2cccs2)nc(SCc2cccc(CC(=O)O)c2)[nH]c1=O
inhibition [9]: Active | inhibition [11]: Active | inhibition (INH) [13]: Not Active
